The values below come from ChEMBL document CHEMBL4406921, “Discovery of Axelopran (TD-1211): A Peripherally Restricted μ-Opioid Receptor Antagonist” (ACS Med Chem Lett, 2019).

Data set [1] has as its target Delta-type opioid receptor (Homo sapiens, UniProt P41143). Put plainly: Displacement of [3H]-DPN from recombinant human delta opioid receptor expressed in CHO-K1 cell membranes by radioligand binding assay. An outline of the steps:
(§1)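 Membranes from CHO-K1 cells stably transfected with human recombinant μ or δ receptor, or guinea pig κ receptor; competition with [3H]-DPN radioligand; affinity reported as pKi.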
For orientation: Displacement assays read how much labelled ligand stays bound in the presence of the test substance.

Data set [2] addresses T1, Mu-type opioid receptor (Homo sapiens, UniProt P35372). Nature of the data set: Antagonist activity at human recombinant mu opioid receptor expressed in CHO-K1 cell membranes assessed as intrinsic activity at 10 pM to 20 uM incubated for 30 mins in presence of Eu-GTP by DELFIA GTP binding assay relative to DAMGO.
Data set [3] addresses Kappa-type opioid receptor (Cavia porcellus, UniProt P41144). Put plainly: Displacement of [3H]-DPN from guinea pig kappa opioid receptor expressed in CHO-K1 cell membranes by radioligand binding assay. The method in brief:
as §1

For data set [4], the target named is T1, Mu-type opioid receptor. Put plainly: Displacement of [3H]-DPN from recombinant human mu opioid receptor expressed in CHO-K1 cell membranes by radioligand binding assay. An outline of the steps:
as §1

Data set [5] is described as follows: Half life in human liver microsomes at 3 uM. It counts as ADME, Microsome. In general terms: Microsomes from liver hold many membrane-bound enzymes, among them those of drug oxidation.
Data set [6] is described as follows: Half life in dog liver microsomes at 3 uM. It counts as ADME, Canis lupus familiaris, Microsome.
Data set [7] is described as follows: Half life in rat liver microsomes at 3 uM. It counts as ADME, Microsome.
The nature of data set [8]: Permeability coefficient, Kp in human Caco2 cells. The settings on record: Caco-2, read-out: Kp. It counts as ADME, cell-based. Background: Caco-2 monolayers are a common model of the intestinal barrier.

Kappa-type opioid receptor, sequence (P41144 whole entry): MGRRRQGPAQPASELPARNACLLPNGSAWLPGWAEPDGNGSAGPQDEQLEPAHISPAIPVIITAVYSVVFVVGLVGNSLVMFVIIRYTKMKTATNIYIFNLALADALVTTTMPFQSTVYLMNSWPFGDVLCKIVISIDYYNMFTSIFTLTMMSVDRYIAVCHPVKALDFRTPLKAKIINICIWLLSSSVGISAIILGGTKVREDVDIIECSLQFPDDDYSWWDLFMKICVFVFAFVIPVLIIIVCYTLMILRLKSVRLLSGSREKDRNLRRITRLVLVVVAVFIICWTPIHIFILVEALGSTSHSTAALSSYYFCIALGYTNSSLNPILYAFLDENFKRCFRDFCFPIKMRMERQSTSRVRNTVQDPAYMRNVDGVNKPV
T1 sequence (P35372 whole entry): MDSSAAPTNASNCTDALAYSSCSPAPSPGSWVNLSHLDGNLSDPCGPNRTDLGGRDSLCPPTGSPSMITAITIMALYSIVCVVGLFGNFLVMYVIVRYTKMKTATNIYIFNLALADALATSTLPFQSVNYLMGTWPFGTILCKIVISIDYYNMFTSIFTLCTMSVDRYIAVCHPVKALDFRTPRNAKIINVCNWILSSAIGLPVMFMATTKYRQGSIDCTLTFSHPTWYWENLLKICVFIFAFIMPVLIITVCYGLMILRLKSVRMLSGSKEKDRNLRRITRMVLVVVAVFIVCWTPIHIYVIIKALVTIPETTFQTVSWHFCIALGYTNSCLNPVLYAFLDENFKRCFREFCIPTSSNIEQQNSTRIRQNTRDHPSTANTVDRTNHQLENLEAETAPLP
Delta-type opioid receptor, sequence (P41143 whole entry): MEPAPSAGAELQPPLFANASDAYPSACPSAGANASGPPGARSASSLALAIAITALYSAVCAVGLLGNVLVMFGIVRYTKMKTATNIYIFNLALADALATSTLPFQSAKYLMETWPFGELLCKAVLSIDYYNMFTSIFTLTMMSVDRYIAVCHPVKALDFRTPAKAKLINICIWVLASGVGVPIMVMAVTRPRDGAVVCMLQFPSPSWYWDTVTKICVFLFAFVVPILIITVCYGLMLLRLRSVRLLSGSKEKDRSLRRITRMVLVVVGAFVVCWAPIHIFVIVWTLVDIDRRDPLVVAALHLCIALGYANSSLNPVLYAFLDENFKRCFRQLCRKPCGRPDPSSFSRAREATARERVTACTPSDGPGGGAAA

The term Ki denotes a dissociation constant, usually derived from enzyme kinetics or from competition with a known ligand. In general, half-life refers to how long it takes for the measured level to halve. A lower half-life goes with fast loss. On to `CC(C)(C)C(=O)N(CCN1[C@@H]2CC[C@H]1C[C@@H](c1cccc(C(N)=O)c1)C2)CC1CCCCC1`, for which the Ki in data set [1] was 2 nM; in data set [3], 0.158 nM; at Mu-type opioid receptor [4], 0.126 nM. Moreover, the Intrinsic activity on Mu-type opioid receptor [2] was 3%. In addition, the figures for the half-life at 3 µM in data set [5], in data set [6] and in data set [7] were 9 min, 2 min and 12 min, respectively.
In the case of `CC(C)NC(=O)N(CCN1[C@@H]2CC[C@H]1C[C@@H](c1cccc(C(N)=O)c1)C2)CC1CCCCC1`, the inhibition constant (Ki) in data set [1] is 1.26 nM; in data set [3], 0.158 nM; at Mu-type opioid receptor [4] it was 0.2 nM. For the same compound, on Mu-type opioid receptor [2], the Intrinsic activity came out at 21%. Also, in data set [8], the Papp came out at 36 ×10⁻⁶ cm/s. The half-life at 3 µM in data set [6] was determined as 14 min; in data set [7] it was 20 min.
On to `NC(=O)c1cccc([C@H]2C[C@H]3CC[C@@H](C2)N3CCN(CC2CCCC2)C(=O)CO)c1`, for which the Ki was 15.8 nM in data set [1], 0.316 nM in data set [3] and 0.251 nM at Mu-type opioid receptor [4]. For the same compound, on Mu-type opioid receptor [2], the Intrinsic activity came out at 4%. Further, the Papp in data set [8] came to 12 ×10⁻⁶ cm/s. The values for the half-life at 3 µM in data set [5], in data set [6] and in data set [7] were 90 min, 14 min and 90 min, respectively.
As for `NC(=O)c1cccc([C@H]2C[C@H]3CC[C@@H](C2)N3CCN(CC2CCOCC2)C(=O)CO)c1`, the inhibition constant (Ki) is 200 nM in data set [1], 6.31 nM in data set [3] and 12.6 nM at Mu-type opioid receptor [4]. In addition, on Mu-type opioid receptor [2], the Intrinsic activity stood at 0%. Also, the Papp in data set [8] is less than 1 ×10⁻⁶ cm/s. Moreover, the half-life at 3 µM in data set [5], in data set [6] and in data set [7] was 90 min each time.
With `NC(=O)c1cccc([C@H]2C[C@H]3CC[C@@H](C2)N3CCN(CC2CCC2)C(=O)CO)c1`, the inhibition constant (Ki) in data set [1] is 31.6 nM; in data set [3], 0.631 nM; at Mu-type opioid receptor [4], 1.58 nM. Further, at Mu-type opioid receptor [2], the Intrinsic activity came to 13%. In addition, in data set [8], the Papp was determined as 14 ×10⁻⁶ cm/s. Besides, the half-life at 3 µM in data set [5], in data set [6] and in data set [7] was 90 min throughout.
For the compound `NC(=O)c1cccc([C@H]2C[C@H]3CC[C@@H](C2)N3CCN(Cc2ccccc2)C(=O)CO)c1`, the Ki is 5.01 nM in data set [1] and 0.2 nM in data set [3]. In addition, the Intrinsic activity on Mu-type opioid receptor [2] is -3%. Moreover, the Papp in data set [8] was determined as 21 ×10⁻⁶ cm/s. Further, the half-life at 3 µM in data set [5] was determined as 90 min; in data set [6] it was 90 min; in data set [7], 85 min.
For `NC(=O)c1cccc([C@H]2C[C@H]3CC[C@@H](C2)N3CCN(CC2CCCCC2)C(=O)Cc2nnn[nH]2)c1`, the figures for the Ki (in data set [1]; in data set [3]; on Mu-type opioid receptor [4]) were 3.16 nM, 1.58 nM and 0.398 nM, respectively. In addition, the Intrinsic activity at Mu-type opioid receptor [2] is 0%. The Papp in data set [8] is less than 1 ×10⁻⁶ cm/s. Moreover, the half-life at 3 µM in data set [5], in data set [6] and in data set [7] was 90 min throughout.
Regarding `COC(=O)N(CCN1[C@@H]2CC[C@H]1C[C@@H](c1cccc(C(N)=O)c1)C2)CC1CCCCC1`, the Ki in data set [1] is 2.51 nM; in data set [3], 0.2 nM; on Mu-type opioid receptor [4], 0.126 nM. In addition, the Intrinsic activity at Mu-type opioid receptor [2] was found to be 7%. The half-life at 3 µM in data set [5] came to 7 min; in data set [6] it was 2 min; in data set [7], 2 min.
As for `NC(=O)c1cccc([C@H]2C[C@H]3CC[C@@H](C2)N3CCN(CCc2ccccc2)C(=O)CO)c1`, the inhibitory constant (Ki) in data set [1] was 20 nM. For the same compound, the Papp in data set [8] was determined as 16 ×10⁻⁶ cm/s. For the same compound, the half-life at 3 µM was 90 min in data set [5], 61 min in data set [6] and 34 min in data set [7].
On to `CCC(CC)CN(CCCCN1[C@@H]2CC[C@H]1C[C@@H](c1cccc(C(N)=O)c1)C2)C(=O)CO`, for which the inhibition constant (Ki) in data set [1] was 20 nM; at Mu-type opioid receptor [4], 0.631 nM. Also, the Intrinsic activity at Mu-type opioid receptor [2] is -1%. Also, the half-life at 3 µM in data set [5] stood at 21 min; in data set [6] it was 90 min; in data set [7], 90 min.
With `C[C@H]1CN(CCC(=O)O)CC[C@@]1(C)c1cccc(O)c1`, the Ki in data set [1] was 3160 nM; on Mu-type opioid receptor [4] it was 631 nM. For the same compound, at Mu-type opioid receptor [2], the Intrinsic activity turned out to be 4%. For the same compound, the Papp in data set [8] is less than 1 ×10⁻⁶ cm/s. Moreover, in data set [7], the half-life at 3 µM is more than 90 min.
In the case of `NC(=O)c1cccc([C@H]2C[C@H]3CC[C@@H](C2)N3CCN(CC2CCCCC2)C(=O)c2ccco2)c1`, the Ki in data set [1] is 1.26 nM; in data set [3], 0.1 nM; at Mu-type opioid receptor [4], 0.1 nM. For the same compound, the Intrinsic activity at Mu-type opioid receptor [2] worked out at 1%. The half-life at 3 µM in data set [5] worked out at 17 min; in data set [6], 2 min; in data set [7], 10 min.
With `CC(=O)N(CCN1[C@@H]2CC[C@H]1C[C@@H](c1cccc(C(N)=O)c1)C2)CC1CCCCC1`, the inhibition constant (Ki) in data set [1] was 1.58 nM; in data set [3], 0.126 nM; on Mu-type opioid receptor [4], 0.1 nM. At Mu-type opioid receptor [2], the Intrinsic activity was -1%. The half-life at 3 µM was determined as 63 min in data set [5], 16 min in data set [6] and 74 min in data set [7].
For the compound `C[C@H]1CN(CCCc2ccccc2)CC[C@@]1(C)c1cccc(O)c1`, the values for the Ki (in data set [1]; in data set [3]; on Mu-type opioid receptor [4]) were 1.26 nM, 0.794 nM and 0.1 nM, respectively. Further, the Intrinsic activity at Mu-type opioid receptor [2] was -21%. Also, the half-life at 3 µM in data set [7] was found to be 6 min.
On to `CN(C)S(=O)(=O)N(CCN1[C@@H]2CC[C@H]1C[C@@H](c1cccc(C(N)=O)c1)C2)CC1CCCCC1`, for which the figures for the Ki (in data set [1]; in data set [3]; on Mu-type opioid receptor [4]) were 2 nM, 0.2 nM and 0.2 nM, respectively. On Mu-type opioid receptor [2], the Intrinsic activity was 0%. Also, the half-life at 3 µM in data set [5] turned out to be 9 min; in data set [6], 5 min; in data set [7], 8 min.
Regarding `CCC(CC)CN(CCCCCN1[C@@H]2CC[C@H]1C[C@@H](c1cccc(C(N)=O)c1)C2)C(=O)CO`, the Ki in data set [1] was 20 nM; on Mu-type opioid receptor [4] it was 0.631 nM. Also, the Intrinsic activity on Mu-type opioid receptor [2] is 1%. In addition, the half-life at 3 µM in data set [5] was 12 min; in data set [6] it was 19 min; in data set [7], 28 min.
Consider `CCC(CC)CN(CCCCCCN1[C@@H]2CC[C@H]1C[C@@H](c1cccc(C(N)=O)c1)C2)C(=O)CO`, for which the Ki in data set [1] was 25.1 nM; at Mu-type opioid receptor [4] it was 1 nM. Also, the Intrinsic activity at Mu-type opioid receptor [2] is -2%. The results for the half-life at 3 µM in data set [5], in data set [6] and in data set [7] were 9 min, 9 min and 26 min, respectively.
Consider `CCC(CC)CN(CCCN1[C@@H]2CC[C@H]1C[C@@H](c1cccc(C(N)=O)c1)C2)C(=O)CO`, for which the inhibition constant Ki is 3.16 nM in data set [1] and 0.2 nM in data set [3]. Further, the Intrinsic activity on Mu-type opioid receptor [2] turned out to be 3%. The Papp in data set [8] was 20 ×10⁻⁶ cm/s. For the same compound, the half-life at 3 µM came out at 90 min in data set [5], 90 min in data set [6] and 89 min in data set [7].
Consider `CS(=O)(=O)N(CCN1[C@@H]2CC[C@H]1C[C@@H](c1cccc(C(N)=O)c1)C2)CC1CCCCC1`, for which the figures for the inhibition constant Ki (in data set [1]; in data set [3]; on Mu-type opioid receptor [4]) were 7.94 nM, 0.794 nM and 0.251 nM, respectively. The Intrinsic activity on Mu-type opioid receptor [2] stood at 1%. The half-life at 3 µM in data set [5] was found to be 19 min; in data set [6], 2 min; in data set [7], 13 min.
